Results: PMC7059760 (ACS applied materials & interfaces, 2019)
Values after ≈ are worked out from the molar mass of the structure shown. Like-named read-outs stand apart in the source and are kept apart here.

What was measured:
antibenzothiostrobin mAb [1] = conditions: noncompetitive phage ELISA; cited from earlier work
antibenzothiostrobin mAb [2] = conditions: noncompetitive FIA, synthetic peptide FITC-Ahx-CPDIWPTAWC; cited from earlier work
antibenzothiostrobin mAb [3] = conditions: competitive phage ELISA; cited from earlier work
antibenzothiostrobin mAb [4] = conditions: competitive FIA, synthetic peptide FITC-Ahx-CSGLAEFMSC; cited from earlier work
antibenzothiostrobin mAb [5] = conditions: ic-ELISA; cited from earlier work
antibenzothiostrobin mAb [6] = assay: Inner filter effect immunoassay; format: binding, murine; conditions: ratio of SC50 values; analyte benzothiostrobin
Summary of the method: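 Homogeneous competitive format. The UCNP probe was NaYF4:Yb,Er, amine-silica coated and glutaraldehyde-coupled to the monomer, dimer or tetramer peptidomimetic, and the absorber was mAb-conjugated gold nanoflowers. Standard and both probes were mixed in BB for 1 h at 37 °C with gentle shaking. Emission at 657 nm was read under 980 nm laser excitation. ΔI (I−I0) was plotted against log analyte concentration, and SC50 was taken as 50% signal saturation.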

[7] = system: antibenzothiostrobin mAb 4E8; design: species or system murine; conditions: ITC; ratio of binding constants versus monomer
Summary of the method: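 Isothermal titration calorimetry at 25 °C. All samples were diluted in 10 mM BB and degassed. The mAb was in the cell, with water in the reference cell and buffer titrated as control. Peptide in the syringe was 260 μM (monomer), 150 μM (dimer) or 50 μM (tetramer). Run used 20 injections, 60 s initial delay and 1000 rpm stirring. N, K, ΔH and ΔS were obtained from a one-site fit, with a c value checked for quality.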

Compound | SC50 (antibenzothiostrobin mAb [1]) | SC50 (antibenzothiostrobin mAb [2]) | IC50 (antibenzothiostrobin mAb [3]) | IC50 (antibenzothiostrobin mAb [4]) | IC50 (antibenzothiostrobin mAb [5]) | improvement of IFE-IA sensitivity compared to dimer (antibenzothiostrobin mAb [6]) | improvement of IFE-IA sensitivity compared to monomer (antibenzothiostrobin mAb [6]) | fold higher affinity for mAb compared to monomer [7]
CO/C=C(/C(=O)OC)c1ccccc1CSc1nc2ccccc2s1 [benzothiostrobin] | 2.27 ng/mL | 93.4 ng/mL | 0.94 ng/mL (≈ 0.00253 µM) | 16.8 ng/mL (≈ 0.0452 µM) | 7.55 ng/mL (≈ 0.0203 µM) | – | – | –
((Ac-CSGLAEFMSC)2K)2KK (bicyclic or more) [tetramer] | – | – | – | – | – | ~3 fold | approximately 6 fold | 13.6 fold
(Ac-CSGLAEFMSC)2KK (bicyclic or more) [dimer] | – | – | – | – | – | – | – | 1.87 fold
